Results taken from publication PMC3169429 (ACS chemical biology, 2010).

Experiments:
[1] = molecular target: T1, bacteriophage T4 clamp loader, gp44/62 (Enterobacteria phage T4, UniProt P04526); experiment: ATPase inhibition assay, wild-type gp44/62; assay type: biochemical; conditions: for Selectivity Factor: Ki (γ-complex) / Ki (gp44/62)
T1 sequence (P04526 1-319): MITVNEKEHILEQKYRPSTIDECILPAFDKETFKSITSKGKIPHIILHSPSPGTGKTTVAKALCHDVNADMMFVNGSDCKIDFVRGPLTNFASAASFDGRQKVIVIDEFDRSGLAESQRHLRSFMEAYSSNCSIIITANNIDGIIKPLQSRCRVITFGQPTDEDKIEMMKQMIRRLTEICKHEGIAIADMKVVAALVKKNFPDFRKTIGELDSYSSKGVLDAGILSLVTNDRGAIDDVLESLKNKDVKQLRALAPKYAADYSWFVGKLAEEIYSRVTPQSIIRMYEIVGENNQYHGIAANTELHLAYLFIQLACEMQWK
T1 sequence (P04527 1-187 partner): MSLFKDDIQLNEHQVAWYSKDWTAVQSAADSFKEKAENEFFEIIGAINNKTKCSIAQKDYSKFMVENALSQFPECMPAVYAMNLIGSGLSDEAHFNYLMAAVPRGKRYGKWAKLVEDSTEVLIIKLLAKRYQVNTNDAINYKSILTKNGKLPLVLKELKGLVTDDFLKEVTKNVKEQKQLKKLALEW

R175L mutant of gp44/62 = R175L mutant of gp44/62 (Enterobacteria phage T4, UniProt P04526, R175L); experiment: ATPase inhibition assay, gp44/62 R175L mutant; assay type: biochemical, bacteriophage T4
Sequence of R175L mutant of gp44/62 (P04526 whole entry R175L, one chain of several): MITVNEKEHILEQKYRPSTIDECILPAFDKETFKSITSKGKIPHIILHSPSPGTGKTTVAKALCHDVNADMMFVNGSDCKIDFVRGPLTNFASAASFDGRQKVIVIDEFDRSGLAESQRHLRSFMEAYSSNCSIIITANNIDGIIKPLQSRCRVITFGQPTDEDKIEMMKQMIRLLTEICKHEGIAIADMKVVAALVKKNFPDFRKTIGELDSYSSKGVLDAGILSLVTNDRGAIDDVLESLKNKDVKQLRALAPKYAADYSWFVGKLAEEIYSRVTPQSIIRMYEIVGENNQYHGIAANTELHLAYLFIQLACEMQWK

T4 bacteriophage [2] = experiment: Plaque forming assay in JA300 E. coli; assay type: cell-based, T4 bacteriophage in E. coli JA300
[3] = molecular target: T1, bacteriophage T4 clamp loader, gp44/62; conditions: read-out: Ki (inhibition constant) against gp44/62; cited from earlier work
[4] = molecular target: E. coli clamp loader, γ-complex (Escherichia coli, UniProt P06710); experiment: ATPase inhibition assay, γ-complex; assay type: biochemical
R175K mutant of gp44/62 = R175K mutant of gp44/62 (Enterobacteria phage T4, UniProt P04526, R175K); experiment: ATPase inhibition assay, gp44/62 R175K mutant; assay type: biochemical, bacteriophage T4
Sequence of R175K mutant of gp44/62 (P04526 whole entry R175K, one chain of several): as the sequence (P04526 whole entry R175L, one chain of several) above, with L175K counted along it

[5] = molecular target: T2, bacteriophage T4 replicase (Enterobacteria phage T4, UniProt P04526); experiment: Replicase formation; assay type: biochemical; conditions: 100 µM inhibitor
T2 sequence (P04526 1-319): T1 sequence (P04526 1-319)
T2 sequence (P04527 1-187 partner): T1 sequence (P04527 1-187 partner)

[6] = molecular target: T3, gp44/62 opening of CPM-labeled gp45 (Enterobacteria phage T4, UniProt P04526); experiment: FRET quenching / stopped-flow fluorescence clamp opening assay; assay type: biochemical, bacteriophage T4; conditions: 1 mM nucleotide, CPM-labeled gp45 mixed with gp44/62
T3 sequence (P04526 1-319): T1 sequence (P04526 1-319)
T3 sequence (P04527 1-187 partner): T1 sequence (P04527 1-187 partner)

T4 DNA polymerase = experiment: DNA polymerase activity in the strand displacement assay; assay type: biochemical, bacteriophage T4; conditions: absence or presence of 100 µM d5-NITP
gp44/62 = molecular target: T4, gp44/62 (Enterobacteria phage T4, UniProt P04526); experiment: Hydrolysis of nucleotide substrates by gp44/62; assay type: biochemical, bacteriophage T4; conditions: nucleotide substrates at 500 µM
T4 sequence (P04526 1-319): T1 sequence (P04526 1-319)
T4 sequence (P04527 1-187 partner): T1 sequence (P04527 1-187 partner)
Outline: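 Wild-type T4 gp44/62 purified from an overproducing strain. Each ribo- or deoxy-nucleotide was supplied as substrate. Hydrolysis was read as Pi release by malachite green.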

T4 bacteriophage [7] = experiment: Plaque forming assay in deoxythymidine kinase deficient E. coli KY895; assay type: cell-based, T4 bacteriophage in E. coli KY895 (tdk-1); conditions: 100 µg/ml
Outline: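 The plaque assay used the deoxythymidine kinase knockout E. coli strain KY895 in place of JA300. An overnight culture was diluted 1:150 in LB and pre-incubated with the nucleoside for 60 min at 37°C. Cells were infected with ~300 pfu T4 and plated over LB/agar for 24 h at 37°C. Plaques were counted manually; ANOVA and t-test were applied.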

JA300 E. coli cells = experiment: Toxicity screen against E. coli; assay type: cell-based, Escherichia coli; conditions: in suspension or plated on LB/agar for extended periods

For `O=P(O)(O)OP(=O)(O)OP(=O)(O)OC[C@H]1O[C@@H](n2ccc3cc(C4CCCCC4)ccc32)C[C@@H]1O` [d5-CHITP, 5-cyclohexyl-indolyl-2’-deoxyriboside triphosphate], the “Selectivity Factor” value [1] was 0.51.

With `CCc1ccc2c(ccn2[C@H]2C[C@H](O)[C@@H](COP(=O)(O)OP(=O)(O)OP(=O)(O)O)O2)c1` [d5-EtITP, 5-ethyl-indolyl-2’-deoxyriboside triphosphate] the “Fold lower Ki in R175L mutant compared to wild type enzyme” value (R175L mutant of gp44/62) was ~ 10 fold and the “Selectivity Factor” value [1] was 0.11.

With `OC[C@H]1O[C@@H](n2ccc3cc(F)ccc32)C[C@@H]1O` [d5-FI, 5-fluoro-indolyl-2’-deoxyriboside] the “Inhibition of plaque formation” value (T4 bacteriophage [2]; 100 µg/mL) was “do not inhibit plaque formation”.

For `Nc1ncnc2c1ncn2C1OC(COP(=O)(O)OP(=O)(O)NP(=O)(O)O)C(O)C1O` (stereo not drawn) [AMP-PNP, 5'-adenylyl-beta, gamma-imidodiphosphate], the Ki [3] is given as 1200 µM.

With `Nc1ncnc2c1ncn2[C@@H]1O[C@H](CO[P@](=O)(O)O[P@](=O)(O)O[P@@](=O)(O)S)[C@@H](O)[C@H]1O` [ATPγS, reference compound] the Ki [4] was 13 ± 4.5 µM, the Ki (R175L mutant of gp44/62) was 33.2 ± 8 µM and the “Selectivity Factor” value [1] was 0.44. The Ki (R175K mutant of gp44/62) was 14 ± 3.5 µM.

With `O=P(O)(O)OP(=O)(O)OP(=O)(O)OC[C@H]1O[C@@H](n2ccc3cc(C4=CCCCC4)ccc32)C[C@@H]1O` [d5-CEITP, 5-cyclohexene-indolyl-2’-deoxyriboside triphosphate] the “Selectivity Factor” value [1] was 1.18.

With `O=C(N[C@H](CO)[C@H](O)c1ccc([N+](=O)[O-])cc1)C(Cl)Cl` [chloramphenicol, reference compound] the “Decrease in phage infectivity” value (T4 bacteriophage [2]; bacteriostatic agent control) was “does not cause an appreciable decrease”.

With `Nc1ccc2c(ccn2[C@H]2C[C@H](O)[C@@H](COP(=O)(O)OP(=O)(O)OP(=O)(O)O)O2)c1` [d5-AITP, 5-amino-indolyl-2’-deoxyriboside triphosphate] the “Selectivity Factor” value [1] was less than 0.23.

With `O=P(O)(O)OP(=O)(O)OP(=O)(O)OCC1OC(n2ccc3ccccc32)CC1O` (stereo not drawn) [dITP, indolyl-2’-deoxyriboside triphosphate] the “Selectivity Factor” value [1] was less than 0.30.

In the case of `C=Cc1ccc2c(ccn2[C@H]2C[C@H](O)[C@@H](COP(=O)(O)OP(=O)(O)OP(=O)(O)O)O2)c1` [d5-EyITP, 5-ethylene-indolyl-2’-deoxyriboside triphosphate], the “Fold lower Ki in R175L mutant compared to wild type enzyme” value (R175L mutant of gp44/62) is reported as ~ 10 fold and the “Selectivity Factor” value [1] is reported as less than 0.15.

For `O=[N+]([O-])c1ccc2ccn([C@H]3C[C@H](O)[C@@H](COP(=O)(O)OP(=O)(O)OP(=O)(O)O)O3)c2c1` [d6-NITP, 6-nitro-indolyl-2’-deoxyriboside triphosphate], the “Selectivity Factor” value [1] was 1.59.

For `O=[N+]([O-])c1ccc2c(ccn2[C@H]2C[C@H](O)[C@@H](COP(=O)(O)OP(=O)(O)OP(=O)(O)O)O2)c1` [d5-NITP, 5-nitro-indolyl-2’-deoxyriboside triphosphate], the “Formation of the replicase complex” value [5] was “inhibits formation of the replicase complex”, the “Amplitude of change in fluorescence (clamp opening)” value [6] was 0.044 ± 0.002 units and the “Effect on polymerase activity (products generated by polymerase alone)” value (T4 DNA polymerase) was “identical amounts of products are generated”.

For `Nc1ncnc2c1ncn2[C@H]1C[C@H](O)[C@@H](COP(=O)(O)OP(=O)(O)OP(=O)(O)O)O1` [dATP, reference compound], the “Hydrolysis by gp44/62” value (gp44/62) was “hydrolyzes dATP just as efficiently as ATP”.

For `O=[N+]([O-])c1cccc2c1ccn2[C@H]1C[C@H](O)[C@@H](COP(=O)(O)OP(=O)(O)OP(=O)(O)O)O1` [d4-NITP, 4-nitro-indolyl-2’-deoxyriboside triphosphate], the “Selectivity Factor” value [1] was 0.32 and the “Fold higher Ki than d5-NITP” value ([1]; wild type gp44/62) was ~ 6 fold.

In the case of `O=[N+]([O-])c1ccc2c(ccn2[C@H]2C[C@H](O)[C@@H](CO)O2)c1` [d5-NI, 5-nitro-indolyl-2’-deoxyriboside], the “Effect on plaque formation in tdk-1 strain KY895 compared to wild-type JA300” value (T4 bacteriophage [7]) is reported as “significantly reduced”, the “Inhibition of gp44/62” value ([1]; at concentrations greater than 200 µM) is reported as “does not inhibit” and the “Bactericidal or bacteriostatic effect on E. coli” value (JA300 E. coli cells) is reported as “does not produce a significant bactericidal or bacteriostatic effect”. The “Fold less protection at 25 µg/mL than at 50 µg/mL” value (T4 bacteriophage [2]; 25 µg/mL versus 50 µg/mL) was ~ 2.5 fold and the “Fewer plaques compared to untreated E. coli” value (T4 bacteriophage [2]; E. coli preincubated with 100 µg/mL) was ~ 40%.

With `O=[N+]([O-])c1ccc2c(ccn2[C@@H]2O[C@H](COP(=O)(O)OP(=O)(O)OP(=O)(O)O)[C@@H](O)[C@H]2O)c1` [r5-NITP, 5-nitro-indolyl-2’-ribose triphosphate] the “Hydrolysis by gp44/62” value (gp44/62) was “incapable of hydrolyzing r5-NITP” and the Hill coefficient ([1]; dose-dependent inhibition of gp44/62 ATPase activity) was ~ 1.

In the case of `O=P(O)(O)OP(=O)(O)OP(=O)(O)OC[C@H]1O[C@@H](n2ccc3cc(-c4ccccc4)ccc32)C[C@@H]1O` [d5-PhITP, 5-phenyl-indolyl-2’-deoxyriboside triphosphate], the “Selectivity Factor” value [1] is reported as 0.18.

For `Nc1ncnc2c1ncn2[C@@H]1O[C@H](COP(=O)(O)OP(=O)(O)OP(=O)(O)O)[C@@H](O)[C@H]1O` [ATP, reference compound], the “Amplitude of change in fluorescence (clamp opening)” value [6] was 0.2199 ± 0.0004 units.

For `O=P(O)(O)OP(=O)(O)OP(=O)(O)OC[C@H]1O[C@@H](n2ccc3cc(F)ccc32)C[C@@H]1O` [d5-FITP, 5-fluoro-indolyl-2’-deoxyriboside triphosphate], the “Selectivity Factor” value [1] was less than 0.17.

For `C=Cc1ccc2c(ccn2[C@H]2C[C@H](O)[C@@H](CO)O2)c1` [d5-Ey, 5-ethylene-indolyl-2'-deoxyribose], the “Inhibition of plaque formation” value (T4 bacteriophage [2]; 150 µg/mL) was 15%.
